Data taken from ChEMBL document CHEMBL4689842, “EUbOPEN Chemogenomics Library wave 1” (2021).

Test system: HEK-293T
Test: Multiplex assay against HEK293T;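 as to Population Tubulin-Different-Phenotype (%): share of the cells with healthy nuclei that show this phenotype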
Format: toxicity, cell-based
Details: human
Method in brief: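 Cells stained live at seeding with Hoechst33342, BioTracker Green Microtubule Cytoskeleton Dye, MitoTracker Red and Annexin V Alexa Fluor 680 were imaged on a CQ1 microscope at 37°C and 5% CO2 after compound addition. Their classification by CellPathfinder machine-learning gating ran from Hoechst high-intensity objects versus normal cells, to healthy, pyknosed or fragmented nuclei among normal cells, to mitotic or apoptotic among pyknosed cells. Tubulin, mitochondrial-mass and membrane-permeability phenotypes are per cents of healthy-nucleus cells.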

[1] = 12 h, 1 µM, compound concentration 1 uM, replicate 1
[2] = 12 h, 1 µM, compound concentration 1 uM, replicate 2
[3] = 12 h, 10 µM, compound concentration 10 uM, replicate 1
[4] = 12 h, 10 µM, compound concentration 10 uM, replicate 2
[5] = 24 h, 1 µM, compound concentration 1 uM, replicate 1
[6] = 24 h, 1 µM, compound concentration 1 uM, replicate 2
[7] = 24 h, 10 µM, compound concentration 10 uM, replicate 1
[8] = 24 h, 10 µM, compound concentration 10 uM, replicate 2

CC[C@H](Nc1ncnc2[nH]cnc12)c1nc2cccc(F)c2c(=O)n1-c1ccccc1 [IDELALISIB]
Population Apoptotic (%) [1]: 22% | Population Fragmented Nuclei (%) [1]: 18% | Population Healthy Nuclei (%) [1]: 46% | Population Hoechst High Intensity Objects (%) [1]: 14% | Population Membrane Permeable-Phenotype (%) [1]: 12% | Population Mitochondria Different-Phenotype (%) [1]: 15% | Population Mitotic Cells (%) [1]: 77% | Population Normal (%) [1]: 85% | Population Pyknosed Nuclei (%) [1]: 34% | Population Tubulin-Different-Phenotype (%) [1]: 29% | Total Cell Count [1]: 588 | Population Apoptotic (%) [2]: 10% | Population Fragmented Nuclei (%) [2]: 5% | Population Healthy Nuclei (%) [2]: 85% | Population Hoechst High Intensity Objects (%) [2]: 3% | Population Membrane Permeable-Phenotype (%) [2]: 11% | Population Mitochondria Different-Phenotype (%) [2]: 18% | Population Mitotic Cells (%) [2]: 89% | Population Normal (%) [2]: 96% | Population Pyknosed Nuclei (%) [2]: 9% | Population Tubulin-Different-Phenotype (%) [2]: 64% | Total Cell Count [2]: 1315 | Population Apoptotic (%) [3]: 18% | Population Fragmented Nuclei (%) [3]: 15% | Population Healthy Nuclei (%) [3]: 60% | Population Hoechst High Intensity Objects (%) [3]: 9% | Population Membrane Permeable-Phenotype (%) [3]: 4% | Population Mitochondria Different-Phenotype (%) [3]: 3% | Population Mitotic Cells (%) [3]: 81% | Population Normal (%) [3]: 91% | Population Pyknosed Nuclei (%) [3]: 23% | Population Tubulin-Different-Phenotype (%) [3]: 2% | Total Cell Count [3]: 500 | Population Apoptotic (%) [4]: 8% | Population Fragmented Nuclei (%) [4]: 8% | Population Healthy Nuclei (%) [4]: 86% | Population Hoechst High Intensity Objects (%) [4]: 2% | Population Membrane Permeable-Phenotype (%) [4]: 1% | Population Mitochondria Different-Phenotype (%) [4]: 10% | Population Mitotic Cells (%) [4]: 91% | Population Normal (%) [4]: 97% | Population Pyknosed Nuclei (%) [4]: 5% | Population Tubulin-Different-Phenotype (%) [4]: 7% | Total Cell Count [4]: 1603 | Population Apoptotic (%) [5]: 17% | Population Fragmented Nuclei (%) [5]: 14% | Population Healthy Nuclei (%) [5]: 67% | Population Hoechst High Intensity Objects (%) [5]: 10% | Population Membrane Permeable-Phenotype (%) [5]: 16% | Population Mitochondria Different-Phenotype (%) [5]: 12% | Population Mitotic Cells (%) [5]: 82% | Population Normal (%) [5]: 89% | Population Pyknosed Nuclei (%) [5]: 18% | Population Tubulin-Different-Phenotype (%) [5]: 48% | Total Cell Count [5]: 613 | Population Apoptotic (%) [6]: 8% | Population Fragmented Nuclei (%) [6]: 17% | Population Healthy Nuclei (%) [6]: 77% | Population Hoechst High Intensity Objects (%) [6]: 3% | Population Membrane Permeable-Phenotype (%) [6]: 28% | Population Mitochondria Different-Phenotype (%) [6]: 4% | Population Mitotic Cells (%) [6]: 91% | Population Normal (%) [6]: 96% | Population Pyknosed Nuclei (%) [6]: 4% | Population Tubulin-Different-Phenotype (%) [6]: 68% | Total Cell Count [6]: 2065 | Population Apoptotic (%) [7]: 18% | Population Fragmented Nuclei (%) [7]: 11% | Population Healthy Nuclei (%) [7]: 77% | Population Hoechst High Intensity Objects (%) [7]: 5% | Population Membrane Permeable-Phenotype (%) [7]: 8% | Population Mitochondria Different-Phenotype (%) [7]: 4% | Population Mitotic Cells (%) [7]: 81% | Population Normal (%) [7]: 94% | Population Pyknosed Nuclei (%) [7]: 10% | Population Tubulin-Different-Phenotype (%) [7]: 7% | Total Cell Count [7]: 587 | Population Apoptotic (%) [8]: 3% | Population Fragmented Nuclei (%) [8]: 29% | Population Healthy Nuclei (%) [8]: 68% | Population Hoechst High Intensity Objects (%) [8]: 3% | Population Membrane Permeable-Phenotype (%) [8]: 5% | Population Mitochondria Different-Phenotype (%) [8]: 1% | Population Mitotic Cells (%) [8]: 96% | Population Normal (%) [8]: 96% | Population Pyknosed Nuclei (%) [8]: 2% | Total Cell Count [8]: 2772
